Calls of active or inactive are those of the source.
Experiments:
[1] = test system: Streptococcus pyogenes; test: Antibacterial activity against Streptococcus pyogenes SPY3 assessed as reduction in bacterial growth incubated for 24 hrs in presence of polymyxin B; format: functional
[2] = test system: Escherichia coli; test: Antibacterial activity against Escherichia coli EC204 harboring NDM-1 assessed as reduction in bacterial growth incubated for 24 hrs in presence of polymyxin B; format: functional
[3] = test system: Pseudomonas aeruginosa; test: Antibacterial activity against Pseudomonas aeruginosa PAO1 assessed as reduction in bacterial growth incubated for 24 hrs in presence of polymyxin B; format: functional
[4] = test system: Pseudomonas aeruginosa; test: Antibacterial activity against Pseudomonas aeruginosa PA14 assessed as reduction in bacterial growth incubated for 24 hrs in presence of polymyxin B; format: functional
[5] = test system: Pseudomonas aeruginosa; test: Antibacterial activity against Pseudomonas aeruginosa ATCC 27853 assessed as reduction in bacterial growth incubated for 24 hrs in presence of polymyxin B; format: functional
[6] = test system: Pseudomonas aeruginosa; test: Bactericidal activity against Pseudomonas aeruginosa ATCC 27853 assessed as log reduction in colony forming units at 0.5 fold MIC measured after 24 hrs in presence of polymyxin B at MIC by time kill assay; format: functional
Procedure, shortened: (§1)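 Time-kill in Mueller-Hinton 2 broth. Inoculum was a 1/1000 dilution of a 16 h overnight culture, about 10^6 CFU/mL, 10 mL per tube. Arms were each agent alone at ×1 MIC, or the combination at ×1 MIC plus ×0.5 MIC partner. Incubated at 37 °C with continuous agitation for 24 h. Samples taken at 0, 2, 4, 6 and 24 h, serially diluted and plated on IsoSensitest agar for CFU counts.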

[7] = test system: Stenotrophomonas maltophilia; test: Bactericidal activity against Stenotrophomonas maltophilia NCTC […] assessed as log reduction in colony forming units at 0.5 fold MIC measured after 24 hrs in presence of polymyxin B at MIC by time kill assay; format: functional; procedure, shortened: as §1
[8] = test system: Acinetobacter baumannii; test: Antibacterial activity against Acinetobacter baumannii ATCC 19606 assessed as reduction in bacterial colony formation at 0.5 fold MIC measured after 24 hrs by time kill assay; format: functional, organism-based; conditions: ATCC 19606 = CIP 70.34 = JCM 6841; procedure, shortened: as §1
[9] = test system: Enterococcus faecium; test: Potentiation of polymyxin B-induced antibacterial activity against vancomycin-resistant Enterococcus faecium OEF42 assessed as fold reduction in polymyxin B MIC measured after 24 hrs in presence of polymyxin B by checkerboard assay; format: functional
[10] = test system: Streptococcus pyogenes; test: Potentiation of polymyxin B-induced antibacterial activity against Streptococcus pyogenes SPY2 assessed as fold reduction in polymyxin B MIC measured after 24 hrs […] checkerboard assay; format: functional
Procedure, shortened: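 Polymyxin B MIC measured alone and in combination with curcumin; fold reduction derived from the two MICs. Experiments run in triplicate and reported as mean values.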

[11] = test system: Pseudomonas aeruginosa; test: Potentiation of polymyxin B-induced antibacterial activity against Pseudomonas aeruginosa PAO1 assessed as fold reduction in polymyxin B MIC measured after 24 hrs in presence of polymyxin B by checkerboard assay; format: functional
[12] = test system: Enterococcus faecium; test: Antibacterial activity against vancomycin-resistant Enterococcus faecium OEF42 assessed as reduction in bacterial growth incubated for 24 hrs in presence of curcumin; format: functional
[13] = test system: Streptococcus pyogenes; test: Antibacterial activity against Streptococcus pyogenes SPY2 assessed as reduction in bacterial growth incubated for 24 hrs in presence of curcumin; format: functional
[14] = test system: Pseudomonas aeruginosa; test: Antibacterial activity against Pseudomonas aeruginosa PAO1 assessed as reduction in bacterial growth incubated for 24 hrs in presence of curcumin; format: functional
[15] = test system: Enterococcus faecium; test: Synergistic antibacterial activity against vancomycin-resistant Enterococcus faecium OEF65 assessed as fractional inhibitory concentration index measured after 24 hrs in presence of curcumin by checkerboard assay; format: functional
Procedure, shortened: (§2)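 FICI was derived from checkerboard MICs. Synergy was defined as FICI ≤ 0.5 and additive as FICI > 0.5−4.0. Where an MIC was not reached, the dilution above the maximum dose was used in the FICI calculation. Experiments were run in triplicate and reported as means.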

[16] = test system: Enterococcus faecalis; test: Synergistic antibacterial activity against […] Enterococcus faecalis ATCC 29212 assessed as fractional inhibitory concentration index measured after 24 hrs in presence of curcumin by checkerboard assay; format: functional; procedure, shortened: as §2
[17] = test system: Staphylococcus aureus; test: Synergistic antibacterial activity against Staphylococcus aureus ATCC 25923 assessed as fractional inhibitory concentration index measured after 24 hrs in presence of curcumin by checkerboard assay; format: functional; procedure, shortened: as §2
[18] = test system: Streptococcus pyogenes; test: Synergistic antibacterial activity against Streptococcus pyogenes SPY1 assessed as fractional inhibitory concentration index measured after 24 hrs in presence of curcumin by checkerboard assay; format: functional
Procedure, shortened: (§3)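 FICI calculated from combination MICs; ≤0.5 taken as synergy and >0.5–4.0 as additive. Where an MIC was not reached, the dilution above the highest concentration tested was used in the calculation. Run in triplicate and reported as means.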

[19] = test system: Escherichia coli; test: Synergistic antibacterial activity against Escherichia coli EC2 harboring CTX-M-15 assessed as fractional inhibitory concentration index measured after 24 hrs in presence of curcumin by checkerboard assay; format: functional; procedure, shortened: as §2
[20] = test system: Pseudomonas aeruginosa; test: Synergistic antibacterial activity against Pseudomonas aeruginosa PAO1 assessed as fractional inhibitory concentration index measured after 24 hrs in presence of curcumin by checkerboard assay; format: functional; procedure, shortened: as §3
[21] = test system: Pseudomonas aeruginosa; test: Synergistic antibacterial activity against Pseudomonas aeruginosa PA14 assessed as fractional inhibitory concentration index measured after 24 hrs in presence of curcumin by checkerboard assay; format: functional; procedure, shortened: as §3
[22] = test system: Stenotrophomonas maltophilia; test: Synergistic antibacterial activity against Stenotrophomonas maltophilia SMB07 assessed as fractional inhibitory concentration index measured after 24 hrs in presence of curcumin by checkerboard assay; format: functional; procedure, shortened: as §3
[23] = test system: Pseudomonas aeruginosa; test: Antibacterial activity against Pseudomonas aeruginosa ATCC 27853 assessed as log reduction in colony forming units at MIC measured after 6 hrs by time kill assay; format: functional; procedure, shortened: as §1
[24] = test system: Staphylococcus aureus; test: Antibacterial activity against methicillin-resistant Staphylococcus aureus NCTC 12493 assessed as reduction in colony formation at MIC measured up to 24 hrs by time kill assay; format: functional, organism-based; conditions: time hrs <=24
Procedure, shortened: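 Time-kill in 10 mL Mueller-Hinton 2 broth, 37 °C with continuous agitation, 24 h. Inoculum was a 1/1000 dilution of a 16 h overnight culture, about 10^6 CFU/mL. Single agents at 1× MIC; combination at 1× MIC polymyxin B plus 0.5× MIC curcumin. Samples at 0, 2, 4, 6 and 24 h were serially diluted and plated on IsoSensitest agar for CFU/mL.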

[25] = test system: HaCaT; test: Cytotoxicity against human HaCaT cells at 6.1 uM measured after 4 hrs by CyTox 96 nonradioactive assay relative to control; format: cell-based
[26] = test system: Streptococcus pyogenes; test: Synergistic antibacterial activity against Streptococcus pyogenes SPY3 assessed as fractional inhibitory concentration index measured after 24 hrs in presence of curcumin by checkerboard assay

Question: Which MIC [1] does the source give for `COc1cc(/C=C/C(=O)CC(=O)/C=C/c2ccc(O)c(OC)c2)ccc1O` [CURCUMIN] here?
Answer: Its MIC is 43 µM.

Question: What about the MIC [2] of the same compound?
Answer: The MIC was 174 µM.

Question: And the MIC [3]?
Answer: The MIC was 43 µM.

Question: And the MIC [4]?
Answer: The MIC was 22 µM.

Question: And the MIC [5]?
Answer: The MIC was 174 µM.

Question: What about the Activity [6] of the same compound?
Answer: The Activity was over 3 log10CFU/ml.

Question: What about the Activity [7] of the same compound?
Answer: Its Activity is over 3 log10CFU/ml.

Question: And the Activity [8]?
Answer: Its Activity is “inactive”.

Question: And the “fold change (FC)” value [9]?
Answer: The value was 3.

Question: What about the “fold change (FC)” value [10] of the same compound?
Answer: The value was 3.

Question: And the “fold change (FC)” value [11]?
Answer: Its value is 3.

Question: With `CC[C@H](C)CCCCC(=O)N[C@@H](CCN)C(=O)N[C@H](C(=O)N[C@@H](CCN)C(=O)N[C@H]1CCNC(=O)[C@H]([C@@H](C)O)NC(=O)[C@H](CCN)NC(=O)[C@H](CCN)NC(=O)[C@H](CC(C)C)NC(=O)[C@@H](Cc2ccccc2)NC(=O)[C@H](CCN)NC1=O)[C@@H](C)O.O=S(=O)(O)O` as the compound, how does the MIC [12] read?
Answer: The MIC was 3.1 µM.

Question: And the MIC [13]?
Answer: Its MIC is 0.79 µM.

Question: And the MIC [14]?
Answer: Its MIC is 0.012 µM.

Question: What about the “fractional inhibitory concentration index (FICI)” value [15] of the same compound?
Answer: The value was 0.281.

Question: What about the “fractional inhibitory concentration index (FICI)” value [16] of the same compound?
Answer: Its value is 0.251.

Question: What about the “fractional inhibitory concentration index (FICI)” value [17] of the same compound?
Answer: Its value is 0.156.

Question: What about the “fractional inhibitory concentration index (FICI)” value [18] of the same compound?
Answer: The value was 0.094.

Question: What about the “fractional inhibitory concentration index (FICI)” value [19] of the same compound?
Answer: The value was 0.266.

Question: And the “fractional inhibitory concentration index (FICI)” value [20]?
Answer: Its value is 0.031.

Question: And the “fractional inhibitory concentration index (FICI)” value [21]?
Answer: Its value is 0.023.

Question: And the “fractional inhibitory concentration index (FICI)” value [22]?
Answer: The value was 0.023.

Question: What about the Activity [23] of the same compound?
Answer: Its Activity is 2 log10CFU/ml.

Question: What about the Activity [24] of the same compound?
Answer: Its Activity is “inactive”.

Question: And the Activity [25]?
Answer: Its Activity is 2%.

Question: What about the “fractional inhibitory concentration index (FICI)” value [26] of the same compound?
Answer: The value was 0.5.

Source: ChEMBL document CHEMBL4715738, “In Vitro Antibacterial Activity of Curcumin-Polymyxin B Combinations against Multidrug-Resistant Bacteria Associated with Traumatic Wound Infections” (J Nat Prod, 2016)
